Measured values taken from PubChem BioAssay.
Results filed as inconclusive are left out.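 How the source made its calls, unless noted: active means RAM network inhibition above 8.4% in each of two replicates, 3 SD over the compound average; inconclusive means above 8.4% inhibition in only one replicate; inactive means 8.4% inhibition or less in each replicate.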

What was measured:
[1] = S. cerevisiae growth inhibition in permissive medium (OD615), pilot counter-assay for S. cerevisiae lifespan shortening project, permissive growth control (AID 705;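 active means growth inhibition above 25% in both replicates, a cutoff set 3 SD above the mean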); details: OD615, 24 h, at 10 µM, active compounds read high
Method in brief: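 assay system = Saccharomyces cerevisiae strain carrying genetically modified DeaD replicative-lifespan system | technique = absorbance (optical density) at 615 nm | buffer or medium = permissive raffinose/galactose medium | timing = cells pre-grown 4 h, then 24 h compound exposure, 30 °C humidified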

[2] = S. cerevisiae growth inhibition in restrictive medium, OD615, pilot screen, restrictive growth control, yeast lifespan reduction project (AID 706;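 active means growth inhibition above a set limit, 3 SD over mean compound inhibition, in both replicates, cut at about 43% in these data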;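 further: modified DeaD lifespan yeast strain shifted to restrictive glucose medium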); details: OD615, 48 h, at 10 µM, active compounds read high
Method in brief: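 System: modified S. cerevisiae. Buffer or medium: CSMM-D glucose medium. Incubation: 4 h pre-growth plus 48 h compound exposure, 30 °C. Detection: absorbance (optical density) measured at 615 nm.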

[3] = doxorubicin toxicity protection in MRP-1 cells – H69AR cells, CellTiter-Glo, duplicate, MRP-1 activator project, pilot screen (AID 807;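 active means viability increase at or above a cutoff of the median across tested compounds plus 3 SD, cut at about 8.5% in these data, passing the limit was not always enough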;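 further: compound pretreatment 18-22 h then 72 h combined with doxorubicin; 0% = doxorubicin alone and 100% = vehicle without doxorubicin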); details: H69AR viability with doxorubicin, CellTiter-Glo luminescence; at 10 µM; active compounds read high
[4] = viability of HCT116 without oncogenic beta-catenin – human colon tumor cells, pilot screen (AID 823;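 active means cell viability at or below a set limit in both duplicate runs, the limit being the all-compound median minus 4 SD, cut at about 23% in these data, passing the limit was not always enough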;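 further: 0% = wells killed by 20 µM Hyamine and 100% = untreated DMSO cell wells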); details: HCT116 beta-catenin knockout viability, CellTiter-Glo, 60 h; at 10 µM; active compounds read low
[5] = viability of PTEN-null HCT116 cells – cell-based, HCT116 clonal line, CellTiter-Glo, pilot screen (AID 824;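 active means viability at or below 27.92% in each of two runs, the all-compound median minus 4 SD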;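 further: 0% = 20 µM Hyamine control and 100% = vehicle cell control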); details: HCT116 PTEN-deleted viability, 60 h, at 10 µM, active compounds read low
[6] = RAM pathway blockade in budding yeast – dse1pr::URA3 reporter, 5-FOA selection, pilot screen (AID 869;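 active means inhibition over a set limit, the all-compound mean plus 3 SD, in both replicate runs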;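 further: 0% = DMSO wells with no growth and 100% = 10 µM 1-NA-PP1 with full growth; RAM network block rescues cells from 5-FOA so hits raise OD615 growth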); details: S. cerevisiae dse1pr::URA3 5-FOA growth, OD615, 2 d; at 10 µM; active compounds read high; strain carries analog-sensitive mutant Cbk1 kinase
[7] = RAM signaling pathway blockade in yeast – S. cerevisiae, Pdr1DBD-CYC8 efflux-inhibited sensitized strain, primary screen (AID 1298);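 further: 0% = DMSO untreated cells without growth and 100% = 10 µM 1-NA-PP1 full growth; higher means more yeast growth rescued from 5-FOA killing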; details: S. cerevisiae cbk1-as DSE1-URA3 strain, 5-FOA growth OD615, 2 d; at 50 µM; active compounds read high

COCCN1C(=O)C(CC(=O)Nc2ccc(C(=O)O)cc2)SC1=Nc1ccccc1 (stereo not given)
inactive: growth inhibition [1] -12.5% | growth inhibition [2] -19.2% | viability increase [3] -2.07% | viability [4] 96.4% | viability [5] 97.6% | inhibition [6] 2.39% | RAM network inhibition [7] 2.48%

O=C(NCc1cccnc1)c1ccc(CS(=O)(=O)c2ccc(Br)cc2)o1
inactive: growth inhibition [1] -8.28% | growth inhibition [2] -13.7% | viability increase [3] -1.28% | viability [4] 95.3% | viability [5] 92.8% | inhibition [6] 0.655% | RAM network inhibition [7] 3.41%

Cc1ccc(C(=O)NCCn2cc(SCC(=O)Nc3cc(C)on3)c3ccccc32)cc1
inactive: growth inhibition [1] -3.4% | growth inhibition [2] 9.18% | viability increase [3] 1.75% | viability [4] 87.4% | viability [5] 96.9% | inhibition [6] 0.015% | RAM network inhibition [7] 0.42%

CC(=O)c1ccc(NC(=O)C2CCCN2S(=O)(=O)c2cccc3cccnc23)cc1 (stereo not given)
inactive: growth inhibition [1] -11.2% | growth inhibition [2] -8.78% | viability increase [3] -1.7% | viability [4] 98.1% | viability [5] 95.8% | inhibition [6] 0.505% | RAM network inhibition [7] 5.11%

O=C(CC(c1ccccc1)c1ccccc1)NCCO
inactive: growth inhibition [1] -6.53% | growth inhibition [2] -4.9% | viability increase [3] 0.49% | viability [4] 100% | viability [5] 96.1% | inhibition [6] 2.24% | RAM network inhibition [7] 5.36%

COc1cccc(-n2c(Cc3cc(=O)[nH]c(=O)[nH]3)nnc2SCC(=O)N2CCCCCC2)c1
inactive: growth inhibition [1] -10.1% | growth inhibition [2] -12.1% | viability increase [3] -0.94% | viability [4] 99.3% | viability [5] 98.5% | inhibition [6] -0.735% | RAM network inhibition [7] 7.07%

COc1ccc(COC(=O)C2=C(C)NC(=O)NC2c2ccc(O)c(OC)c2)cc1 (stereo not given)
inactive: growth inhibition [1] -12% | growth inhibition [2] -17.8% | viability increase [3] 3.03% | viability [4] 93.1% | viability [5] 89.2% | inhibition [6] 0.34% | RAM network inhibition [7] 1.52%

O=C(c1cc(-c2cccc(O)c2)on1)N1CCOCC1
inactive: growth inhibition [1] 1.27% | growth inhibition [2] 7.52% | viability increase [3] 0.64% | viability [4] 107% | viability [5] 98.4% | inhibition [6] 2.15% | RAM network inhibition [7] 2.22%

CCOc1ccc(Nc2ncnc3c2cnn3-c2ccccc2)cc1
inactive: growth inhibition [1] -3.8% | growth inhibition [2] 3.48% | viability increase [3] 2.06% | viability [4] 106% | viability [5] 108% | inhibition [6] 1.29% | RAM network inhibition [7] 2.91%

O=C1CC(c2ccccc2)CN1S(=O)(=O)c1ccccc1 (stereo not given)
inactive: growth inhibition [1] -1.7% | growth inhibition [2] 3.08% | viability increase [3] 0% | viability [4] 108% | viability [5] 97.8% | inhibition [6] 0.085% | RAM network inhibition [7] 1.71%

CCOc1ccc(C2c3c(oc4ccccc4c3=O)C(=O)N2c2ccccn2)cc1OC (stereo not given)
inactive: growth inhibition [1] -15.4% | growth inhibition [2] -25.5% | viability increase [3] -4.13% | viability [4] 92.3% | viability [5] 96.2% | inhibition [6] 1.44% | RAM network inhibition [7] 1.32%

CC(=O)NC(CCS(C)(=O)=O)C(=O)Nc1cccc(Cl)c1Cl (stereo not given)
inactive: growth inhibition [1] -2.35% | growth inhibition [2] -13.9% | viability increase [3] -4.63% | viability [4] 101% | viability [5] 97% | inhibition [6] 2.29% | RAM network inhibition [7] -0.83%

COC(=O)c1cc(-c2ccc3c(c2)OCO3)nc2ccccc12
inactive: growth inhibition [1] -14.1% | growth inhibition [2] -4.56% | viability increase [3] -0.1% | viability [4] 73.6% | viability [5] 76.3% | inhibition [6] 3.49% | RAM network inhibition [7] 8.14%

Cc1ccc(S(=O)(=O)N2C3C=CC(C3)C2C(=O)O)cc1 (stereo not given)
inactive: growth inhibition [1] 3.23% | growth inhibition [2] -3.31% | viability increase [3] -0.3% | viability [4] 94.3% | viability [5] 99.9% | inhibition [6] 0.08% | RAM network inhibition [7] 1.2%

CCc1nnc(NC(=O)CCN2C(=O)CCC2=O)s1
inactive: growth inhibition [1] 4.12% | growth inhibition [2] 5.96% | viability increase [3] 0.69% | viability [4] 97.3% | viability [5] 93.6% | inhibition [6] 0.52% | RAM network inhibition [7] 3.17%
